Data published in ChEMBL document CHEMBL4130632, “Targeting Myeloid Differentiation Using Potent 2-Hydroxypyrazolo[1,5- a]pyridine Scaffold-Based Human Dihydroorotate Dehydrogenase Inhibitors” (J Med Chem, 2018).
One block for each compound: values may come before it.

Key:
[1] = tested on: Jurkat; test: Cytotoxicity against human Jurkat T cells assessed as compound concentration required to induce =>30% cell death after 72 hrs by CellTox green assay; type: cell-based
Outline: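 Jurkat T cells (complete X-VIVO 15, 10% FBS, 37 °C, 5% CO2; passages 5–10, mycoplasma-tested), 5 × 10^3/well. Cells exposed to 0.001–100 μM compound or DMSO vehicle for 72 h. Cell death read by CellTox Green. Value is the concentration giving significant (≥30%) cytotoxicity, mean ± SE of three independent experiments.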

[2] = biological target: Dihydroorotate dehydrogenase (quinone), mitochondrial (Homo sapiens, UniProt Q02127); test: Inhibition of recombinant N-terminal GST-tagged human DHODH (31 to 395 residues) expressed in Escherichia coli BL21(DE3) assessed as inhibition of DCIP reduction using dihydroorotate as substrate preincubated for 5 mins followed by substrate addition measured after 5 mins
Chain of Dihydroorotate dehydrogenase (quinone), mitochondrial (Q02127 whole entry, the tested form may be a part): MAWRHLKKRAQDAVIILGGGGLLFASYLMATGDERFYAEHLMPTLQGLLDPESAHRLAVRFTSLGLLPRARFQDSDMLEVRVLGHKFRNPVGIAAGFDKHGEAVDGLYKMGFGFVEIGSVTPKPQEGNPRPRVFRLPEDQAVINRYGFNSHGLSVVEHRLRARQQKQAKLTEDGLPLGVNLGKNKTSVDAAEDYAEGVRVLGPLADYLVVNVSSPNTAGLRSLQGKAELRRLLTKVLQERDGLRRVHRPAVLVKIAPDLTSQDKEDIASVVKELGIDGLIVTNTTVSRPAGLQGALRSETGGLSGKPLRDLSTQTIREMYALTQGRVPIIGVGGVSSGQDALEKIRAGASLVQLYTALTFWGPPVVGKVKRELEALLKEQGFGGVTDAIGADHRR

[3] = tested on: PBMC; test: Immunosuppressive activity against human PBMC assessed as inhibition of PHA-stimulated cell proliferation preincubated for 2 hrs followed by PHA stimulation for 72 hrs by Hoechst 33258 dye-based fluorescence assay; type: functional
[4] = tested on: PBMC; test: Immunosuppressive activity against human PBMC assessed as inhibition of PHA-stimulated cell proliferation preincubated for 2 hrs followed by PHA stimulation for 72 hrs in presence of exogenous uridine by Hoechst 33258 dye-based fluorescence assay; type: functional
[5] = tested on: THP-1; test: Induction of myeloid differentiation in human THP1 cells assessed as increase in CD14 expression level at 0.1 to 1 uM up to 4 days by propidium iodide staining-based flow cytometry
[6] = tested on: Jurkat; test: Antiproliferative activity against human Jurkat T cells assessed as DNA content after 72 hrs by Hoechst 33258 dye-based fluorescence assay; type: functional, cell-based
[7] = tested on: Jurkat; test: Antiproliferative activity against human Jurkat T cells assessed as DNA content after 72 hrs in presence of exogenous uridine by Hoechst 33258 dye-based fluorescence assay; type: functional, cell-based
[8] = tested on: U-937; test: Induction of myeloid differentiation in human U937 cells assessed as increase in CD11b expression level at 0.1 to 1 uM up to 4 days by propidium iodide staining-based flow cytometry; type: functional
Outline: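 Cells plated at 1 × 10^4 with inhibitor 0.1–10 μM. Differentiation was followed daily by flow cytometry, to day 4 for U937 and day 5 for THP1. Markers were PE-CD11b for U937 and FITC-CD14 for THP1, stained 45 min at 4 °C in PBS/2% BSA/1 mM EDTA. Propidium iodide excluded dead cells. Uridine-rescue (100 μM) samples were read at day 3.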

[9] = Stability of the compound in human serum assessed as compound remaining at 37 degC after 24 hrs by RP-HPLC analysis; type: ADME, cell-free; settings: read-out: Stability
Outline: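 Compound from DMSO stock added to human male AB serum (2% cosolvent) and shaken at 37 °C. Samples taken at 0–24 h were deproteinized with 0.1% TFA in acetonitrile, centrifuged and filtered. Analyzed by C18 RP-HPLC (acetonitrile/water 70/30, 0.1% TFA). Value is % unmodified parent at 24 h.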

SMILES: C/C(O)=C(\C#N)C(=O)Nc1ccc(C(F)(F)F)cc1 [TERIFLUNOMIDE]
Activity [1]: 53 µM

IC50 [2]: > 5 µM
SMILES: Cn1c(=O)c(C(=O)Nc2c(F)c(F)c(-c3ccccc3)c(F)c2F)c2ccccn21

IC50 [2]: 0.045 µM
SMILES: Cn1nc(O)c(C(=O)Nc2c(F)c(F)c(-c3ccccc3)c(F)c2F)n1

SMILES: Cc1c(-c2ccc(-c3ccccc3F)cc2)nc2ccc(F)cc2c1C(=O)O [BREQUINAR]
IC50 [3]: 3.74 µM
IC50 [4]: 59.6 µM
%max [5]: 40%
IC50 [6]: 0.91 µM
IC50 [7]: 94.2 µM
%max [8]: 40%
remaining at 24 h [9]: 98%
